# Test results: ChEMBL document CHEMBL4118097, “Selective Inhibitors of Dual Leucine Zipper Kinase (DLK, MAP3K12) with Activity in a Model of Alzheimer's Disease” (J Med Chem, 2017)
# Assays:
# [1] = target: Protein kinase C alpha type (Homo sapiens) (UniProt P17252); assay: Inhibition of recombinant full length human PKCalpha expressed in baculovirus expression system at 1 uM by FRET assay relative to control
# [2] = target: Serine/threonine-protein kinase PAK 4 (Homo sapiens, UniProt O96013); assay: Inhibition of recombinant GST-tagged human PAK4 catalytic domain expressed in baculovirus expression system at 1 uM by FRET assay relative to control
# Method in brief: (§1)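 Single-point screen at 1 μM compound in a 220-kinase panel run by Life Technologies (SelectScreen). Z′-LYTE format: phosphorylation of a labeled peptide substrate read by FRET. Values are reported as percent inhibition.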
# [3] = target: Eukaryotic elongation factor 2 kinase (Homo sapiens) (UniProt O00418); assay: Inhibition of recombinant full length GST-tagged human eEF2K expressed in Escherichia coli at 1 uM by FRET assay relative to control
# [4] = target: Receptor tyrosine-protein kinase erbB-2 (Homo sapiens) (UniProt P04626); assay: Inhibition of recombinant His-tagged human ErbB2 cytoplasmic domain expressed in baculovirus expression system at 1 uM by FRET assay relative to control; method in brief: as §1
# [5] = target: Mitogen-activated protein kinase 14 (Homo sapiens) (UniProt Q16539); assay: Inhibition of recombinant full length GST-tagged human p38alpha expressed in Escherichia coli at 1 uM by FRET assay relative to control
# [6] = target: G protein-coupled receptor kinase 5 (Homo sapiens) (UniProt P34947); assay: Inhibition of recombinant full length GST-tagged human GRK5 expressed in baculovirus expression system at 1 uM by FRET relative to control
# G protein-coupled receptor kinase 5 (Homo sapiens), sequence (P34947 whole entry, looked up): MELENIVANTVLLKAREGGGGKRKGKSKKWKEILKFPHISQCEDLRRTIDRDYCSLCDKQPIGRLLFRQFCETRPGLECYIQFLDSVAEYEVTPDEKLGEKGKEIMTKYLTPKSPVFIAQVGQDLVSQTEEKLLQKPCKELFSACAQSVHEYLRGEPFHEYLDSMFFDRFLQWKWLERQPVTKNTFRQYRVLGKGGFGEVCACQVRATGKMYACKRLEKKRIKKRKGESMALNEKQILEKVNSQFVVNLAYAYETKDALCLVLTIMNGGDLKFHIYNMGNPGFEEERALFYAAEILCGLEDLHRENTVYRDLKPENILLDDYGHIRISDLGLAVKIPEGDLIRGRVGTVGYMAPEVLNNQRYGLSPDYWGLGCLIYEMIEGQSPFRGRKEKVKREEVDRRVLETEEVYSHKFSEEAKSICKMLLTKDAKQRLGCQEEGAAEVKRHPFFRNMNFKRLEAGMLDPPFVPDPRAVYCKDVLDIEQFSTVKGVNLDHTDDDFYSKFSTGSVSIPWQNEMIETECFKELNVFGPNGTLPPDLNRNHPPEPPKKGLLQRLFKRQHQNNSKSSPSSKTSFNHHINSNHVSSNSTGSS
# Method in brief: (§2)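 Single-concentration screen at 1 μM in Life Technologies SelectScreen, across a 220-kinase panel. Z′-LYTE format measures phosphorylation of a labeled peptide by FRET. Results are reported as percent inhibition.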
# [7] = target: Glycogen synthase kinase-3 beta (Homo sapiens) (UniProt P49841); assay: Inhibition of recombinant full length His-tagged human GSK3beta expressed in baculovirus expression system at 1 uM by FRET relative to control
# [8] = target: Serine/threonine-protein kinase mTOR (Homo sapiens) (UniProt P42345); assay: Inhibition of recombinant GST-tagged human mTOR catalytic domain (1360 to 2549 residues) expressed in baculovirus expression system at 1 uM by FRET assay relative to control; method in brief: as §1
# [9] = target: RAC-beta serine/threonine-protein kinase (Homo sapiens) (UniProt P31751); assay: Inhibition of recombinant full length His-tagged human AKT2 expressed in baculovirus expression system at 1 uM by FRET assay relative to control
# [10] = target: Ribosomal protein S6 kinase (Homo sapiens) (UniProt P51812+Q9UBS0+O75676+Q15349+O75582+P23443+Q9UK32+Q15418); assay: Inhibition of recombinant GST-tagged human p70S6K catalytic domain expressed in baculovirus expression system at 1 uM by FRET assay relative to control; method in brief: as §1
# [11] = target: Serine/threonine-protein kinase 3 (Homo sapiens) (UniProt Q13188); assay: Inhibition of recombinant full length GST-tagged human MST2 expressed in baculovirus at 1 uM by FRET assay relative to control; method in brief: as §2
# Serine/threonine-protein kinase 3 (Homo sapiens), sequence (Q13188 whole entry, the tested form may be a part): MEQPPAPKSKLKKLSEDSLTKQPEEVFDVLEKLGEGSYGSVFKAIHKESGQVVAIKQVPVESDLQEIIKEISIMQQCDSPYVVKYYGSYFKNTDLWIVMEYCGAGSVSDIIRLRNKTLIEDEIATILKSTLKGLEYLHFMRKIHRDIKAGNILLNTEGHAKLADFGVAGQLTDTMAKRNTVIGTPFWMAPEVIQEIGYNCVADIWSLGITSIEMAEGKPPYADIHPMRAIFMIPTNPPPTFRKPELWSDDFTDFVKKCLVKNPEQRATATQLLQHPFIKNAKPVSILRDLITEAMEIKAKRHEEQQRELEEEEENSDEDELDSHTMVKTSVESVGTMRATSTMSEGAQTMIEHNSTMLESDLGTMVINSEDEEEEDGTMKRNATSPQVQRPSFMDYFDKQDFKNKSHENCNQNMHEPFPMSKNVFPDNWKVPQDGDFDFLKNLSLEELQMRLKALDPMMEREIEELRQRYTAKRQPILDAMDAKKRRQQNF
# [12] = target: Tyrosine-protein kinase Tec (Homo sapiens) (UniProt P42680); assay: Inhibition of recombinant full length His-tagged human TEC cytoplasmic domain expressed in baculovirus expression system at 1 uM by FRET assay relative to control
# [13] = target: Dual specificity mitogen-activated protein kinase kinase 6 (Homo sapiens) (UniProt P52564); assay: Inhibition of recombinant human full length His-tagged MKK6 expressed in baculovirus at 1 uM by FRET assay relative to control
# Dual specificity mitogen-activated protein kinase kinase 6 (Homo sapiens), sequence (P52564 whole entry): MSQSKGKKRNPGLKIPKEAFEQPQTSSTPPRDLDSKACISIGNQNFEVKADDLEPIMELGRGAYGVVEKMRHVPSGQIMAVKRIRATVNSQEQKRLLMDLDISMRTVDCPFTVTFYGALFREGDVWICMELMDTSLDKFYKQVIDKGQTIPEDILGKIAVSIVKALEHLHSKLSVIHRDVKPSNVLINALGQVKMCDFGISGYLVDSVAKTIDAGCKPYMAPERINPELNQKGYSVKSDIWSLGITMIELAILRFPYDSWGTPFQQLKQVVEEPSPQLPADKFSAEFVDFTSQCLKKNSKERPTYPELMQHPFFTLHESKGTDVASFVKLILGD
# [14] = target: Mitogen-activated protein kinase 8 (Homo sapiens, UniProt P45983); assay: Inhibition of recombinant full length His-tagged human JNK1alpha1 expressed in baculovirus expression system at 1 uM by FRET assay relative to control
# [15] = target: Calcium/calmodulin-dependent protein kinase kinase 1 (Homo sapiens) (UniProt Q8N5S9); assay: Inhibition of recombinant full length His-tagged human CAMKK1 expressed in baculovirus expression system at 1 uM by FRET assay relative to control
# [16] = target: Mitogen-activated protein kinase kinase kinase 2 (Homo sapiens) (UniProt Q9Y2U5); assay: Inhibition of recombinant full length GST-tagged human MEKK2 expressed in baculovirus expression system at 1 uM by FRET assay relative to control
# Mitogen-activated protein kinase kinase kinase 2 (Homo sapiens), sequence (Q9Y2U5 whole entry): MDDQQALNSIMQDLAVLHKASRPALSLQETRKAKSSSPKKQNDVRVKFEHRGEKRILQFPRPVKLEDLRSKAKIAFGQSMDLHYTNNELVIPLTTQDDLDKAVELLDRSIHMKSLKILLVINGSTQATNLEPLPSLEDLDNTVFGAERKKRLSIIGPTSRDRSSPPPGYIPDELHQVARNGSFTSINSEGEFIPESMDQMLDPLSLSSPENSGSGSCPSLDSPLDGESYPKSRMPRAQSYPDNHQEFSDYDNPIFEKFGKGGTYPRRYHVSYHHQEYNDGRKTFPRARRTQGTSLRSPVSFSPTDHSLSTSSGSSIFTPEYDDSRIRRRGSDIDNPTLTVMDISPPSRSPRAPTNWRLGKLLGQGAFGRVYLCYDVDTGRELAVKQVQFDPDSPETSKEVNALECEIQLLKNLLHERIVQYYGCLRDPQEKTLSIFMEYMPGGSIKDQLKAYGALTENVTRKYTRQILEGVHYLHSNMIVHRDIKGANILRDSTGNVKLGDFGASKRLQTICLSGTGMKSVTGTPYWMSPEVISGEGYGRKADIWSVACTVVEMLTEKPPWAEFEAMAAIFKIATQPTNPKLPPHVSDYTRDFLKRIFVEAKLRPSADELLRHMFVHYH
# Method in brief: (§3)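 Part of a 220-kinase panel run at a single concentration of 1 μM. Z′-LYTE format: phosphorylation of a labelled peptide read by FRET. Values reported as percent inhibition.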
# [17] = target: G protein-coupled receptor kinase 6 (Homo sapiens) (UniProt P43250); assay: Inhibition of recombinant full length GST-tagged human GRK6 expressed in baculovirus expression system at 1 uM by FRET relative to control; method in brief: as §2
# [18] = target: Casein kinase II subunit alpha (Homo sapiens) (UniProt P68400); assay: Inhibition of CK2alpha1 (unknown origin) at 1 uM by FRET assay relative to control
# Casein kinase II subunit alpha (Homo sapiens), sequence (P68400 whole entry, looked up): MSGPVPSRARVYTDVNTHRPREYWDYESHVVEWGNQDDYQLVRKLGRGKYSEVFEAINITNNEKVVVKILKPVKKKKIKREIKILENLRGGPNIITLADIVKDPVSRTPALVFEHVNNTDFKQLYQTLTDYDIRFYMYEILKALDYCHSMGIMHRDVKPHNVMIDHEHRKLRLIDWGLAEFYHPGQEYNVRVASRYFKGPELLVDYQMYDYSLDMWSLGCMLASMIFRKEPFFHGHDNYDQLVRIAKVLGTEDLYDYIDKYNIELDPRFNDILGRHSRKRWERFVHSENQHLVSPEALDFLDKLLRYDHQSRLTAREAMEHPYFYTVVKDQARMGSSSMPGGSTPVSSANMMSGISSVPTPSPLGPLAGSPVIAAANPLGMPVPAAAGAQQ
# [19] = target: Sodium-dependent serotonin transporter (Homo sapiens) (UniProt P31645); assay: Binding affinity to 5HT transporter (unknown origin) at 10 uM relative to control
# Method in brief: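 Broad radioligand-binding and enzyme screening panel covering 42 targets (biogenic amine and neuropeptide receptors, ion channels, neurotransmitter transporters, acetylcholinesterase). Single test concentration of 10 μM. Results expressed as binding relative to control, with a hit defined as >50% of control.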
# [20] = target: Phosphorylase b kinase gamma catalytic chain, skeletal muscle/heart isoform (Homo sapiens) (UniProt Q16816); assay: Inhibition of recombinant full length GST-tagged human PHKgamma1 expressed in baculovirus expression system at 1 uM by FRET assay relative to control; method in brief: as §2
# [21] = target: Receptor-type tyrosine-protein kinase FLT3 (Homo sapiens) (UniProt P36888); assay: Inhibition of recombinant His-tagged human FLT3 cytoplasmic domain expressed in baculovirus expression system at 1 uM by FRET assay relative to control; method in brief: as §1
# [22] = target: Activin receptor type-1B (Homo sapiens) (UniProt P36896); assay: Inhibition of recombinant GST-tagged human ACVR1B catalytic domain (150 to 505 residues) expressed in baculovirus expression system at 1 uM by FRET assay relative to control
# [23] = target: Tyrosine-protein kinase BTK (Homo sapiens) (UniProt Q06187); assay: Inhibition of recombinant full length His-tagged human BTK cytoplasmic domain expressed in baculovirus expression system at 1 uM by FRET assay relative to control
# Tyrosine-protein kinase BTK (Homo sapiens), sequence (Q06187 whole entry, the tested form may be a part): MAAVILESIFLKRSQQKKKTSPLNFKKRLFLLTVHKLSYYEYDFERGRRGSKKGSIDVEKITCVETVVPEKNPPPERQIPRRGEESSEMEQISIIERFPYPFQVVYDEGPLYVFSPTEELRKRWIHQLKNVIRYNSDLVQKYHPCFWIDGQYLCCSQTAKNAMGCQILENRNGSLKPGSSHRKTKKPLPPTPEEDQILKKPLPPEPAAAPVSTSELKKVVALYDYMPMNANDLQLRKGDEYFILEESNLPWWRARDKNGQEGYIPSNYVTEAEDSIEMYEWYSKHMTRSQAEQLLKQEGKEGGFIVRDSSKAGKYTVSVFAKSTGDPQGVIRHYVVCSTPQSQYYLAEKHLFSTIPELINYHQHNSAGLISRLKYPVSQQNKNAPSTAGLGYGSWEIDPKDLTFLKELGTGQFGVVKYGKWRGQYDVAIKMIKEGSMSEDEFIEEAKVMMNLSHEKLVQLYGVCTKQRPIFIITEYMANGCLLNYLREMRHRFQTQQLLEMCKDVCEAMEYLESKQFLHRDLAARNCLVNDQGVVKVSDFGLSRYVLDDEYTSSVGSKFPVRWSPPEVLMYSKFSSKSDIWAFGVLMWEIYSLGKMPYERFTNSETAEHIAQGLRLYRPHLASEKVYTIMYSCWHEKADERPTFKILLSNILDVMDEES
# [24] = target: Dual specificity protein kinase CLK3 (Homo sapiens) (UniProt P49761); assay: Inhibition of full length recombinant GST-tagged human CLK3 expressed in baculovirus expression system at 1 uM by FRET assay relative to control
# Dual specificity protein kinase CLK3 (Homo sapiens), sequence (P49761 whole entry, looked up, the tested form may be a part): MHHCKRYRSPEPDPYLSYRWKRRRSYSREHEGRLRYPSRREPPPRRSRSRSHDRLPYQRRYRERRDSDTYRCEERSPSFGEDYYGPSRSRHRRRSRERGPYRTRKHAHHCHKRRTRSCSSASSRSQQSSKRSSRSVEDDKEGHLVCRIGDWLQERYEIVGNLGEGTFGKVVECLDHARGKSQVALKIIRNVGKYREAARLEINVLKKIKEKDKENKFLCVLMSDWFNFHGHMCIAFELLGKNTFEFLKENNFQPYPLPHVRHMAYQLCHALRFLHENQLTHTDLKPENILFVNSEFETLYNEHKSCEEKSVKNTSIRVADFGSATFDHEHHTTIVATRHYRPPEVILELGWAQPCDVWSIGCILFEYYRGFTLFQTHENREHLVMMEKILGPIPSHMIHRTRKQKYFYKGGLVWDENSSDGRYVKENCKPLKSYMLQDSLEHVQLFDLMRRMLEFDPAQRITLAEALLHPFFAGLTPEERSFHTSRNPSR
# [25] = target: Insulin receptor-related protein (Homo sapiens) (UniProt P14616); assay: Inhibition of recombinant GST-tagged human IRR cytoplasmic domain (944 to 1297 residues) expressed in baculovirus expression system at 1 uM by FRET relative to control; method in brief: as §1
# Insulin receptor-related protein (Homo sapiens), sequence (P14616 27-742 limits assumed): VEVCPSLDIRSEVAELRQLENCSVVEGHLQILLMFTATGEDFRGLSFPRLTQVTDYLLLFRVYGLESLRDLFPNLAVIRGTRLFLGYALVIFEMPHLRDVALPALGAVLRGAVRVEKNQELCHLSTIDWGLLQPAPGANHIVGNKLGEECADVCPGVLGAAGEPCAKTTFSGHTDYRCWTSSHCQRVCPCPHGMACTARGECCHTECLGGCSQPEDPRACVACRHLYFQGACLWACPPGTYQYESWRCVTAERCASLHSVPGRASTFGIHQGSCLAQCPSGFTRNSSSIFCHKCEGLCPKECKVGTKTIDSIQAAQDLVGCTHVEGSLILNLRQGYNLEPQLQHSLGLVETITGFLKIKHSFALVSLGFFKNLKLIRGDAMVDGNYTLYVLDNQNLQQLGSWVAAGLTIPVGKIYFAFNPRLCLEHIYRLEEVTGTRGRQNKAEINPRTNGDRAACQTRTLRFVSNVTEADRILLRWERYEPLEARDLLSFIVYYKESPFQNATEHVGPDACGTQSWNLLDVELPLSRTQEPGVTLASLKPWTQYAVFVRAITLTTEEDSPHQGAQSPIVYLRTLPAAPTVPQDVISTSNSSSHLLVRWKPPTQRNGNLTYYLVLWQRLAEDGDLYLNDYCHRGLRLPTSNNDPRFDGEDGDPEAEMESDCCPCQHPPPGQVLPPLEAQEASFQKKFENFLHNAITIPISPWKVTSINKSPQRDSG
# Insulin receptor-related protein (Homo sapiens), sequence (P14616 747-1297 limits assumed): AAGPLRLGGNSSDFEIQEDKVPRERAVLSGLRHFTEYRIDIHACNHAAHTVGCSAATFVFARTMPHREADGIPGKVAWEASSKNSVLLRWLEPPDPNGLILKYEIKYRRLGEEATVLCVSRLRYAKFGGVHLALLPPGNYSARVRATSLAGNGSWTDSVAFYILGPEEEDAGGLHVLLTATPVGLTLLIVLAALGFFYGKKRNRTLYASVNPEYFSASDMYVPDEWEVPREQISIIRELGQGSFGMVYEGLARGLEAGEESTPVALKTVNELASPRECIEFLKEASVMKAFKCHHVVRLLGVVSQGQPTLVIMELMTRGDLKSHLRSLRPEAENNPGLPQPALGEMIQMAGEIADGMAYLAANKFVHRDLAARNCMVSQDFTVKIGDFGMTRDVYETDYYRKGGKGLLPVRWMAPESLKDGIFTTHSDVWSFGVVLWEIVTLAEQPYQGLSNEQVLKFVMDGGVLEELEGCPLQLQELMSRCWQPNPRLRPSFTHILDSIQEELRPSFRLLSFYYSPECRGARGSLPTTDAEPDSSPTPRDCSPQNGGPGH
# [26] = target: Leukocyte tyrosine kinase receptor (Homo sapiens) (UniProt P29376); assay: Inhibition of recombinant GST-tagged human LTK cytoplasmic domain (440 to 864 residues) expressed in baculovirus expression system at 1 uM by FRET assay relative to control; method in brief: as §3
Structure (SMILES),inhibition [1] [%],inhibition [2] [%],inhibition [3] [%],inhibition [4] [%],inhibition [5] [%],inhibition [6] [%],inhibition [7] [%],inhibition [8] [%],inhibition [9] [%],inhibition [10] [%],inhibition [11] [%],inhibition [12] [%],inhibition [13] [%],inhibition [14] [%],inhibition [15] [%],inhibition [16] [%],inhibition [17] [%],inhibition [18] [%],Activity [19] [%],inhibition [20] [%],also measured
Nc1ncc(-c2cc([C@H]3[C@@H]4CN(C5COC5)C[C@@H]43)n(CC3CC3)n2)cc1C(F)(F)F,22.4,40.5,-5.1,-5.4,5.8,-8.1,1.3,-0.8,-0.3,6.9,0,4.8,-0.9,1.5,-0.3,4,-4.2,3.5,> 50,3,inhibition [21]: 66.5%; inhibition [22]: 2.9%; inhibition [23]: 19.9%; inhibition [24]: -3.6%; inhibition [25]: 15.9%; inhibition [26]: 31.5%
CC(C)n1nc(-c2cnc(N)c(OC(F)(F)F)c2)cc1[C@H]1[C@@H]2CN(C3COC3)C[C@@H]21,30.3,69.5,4.4,-0.8,1.1,-1.3,11.3,7.9,3.1,4.5,10.1,-1.5,10.6,9.1,-7.5,0.5,2.5,1.5,> 50,4,inhibition [21]: 52.5%; inhibition [22]: -6.8%; inhibition [23]: 9.9%; inhibition [24]: 5.9%; inhibition [25]: 32.7%; inhibition [26]: 9.8%
